Measurements: ChEMBL document CHEMBL1158493, “Amide isosteres of oroidin: assessment of antibiofilm activity and C. elegans toxicity” (J Med Chem, 2009)
Calls of active or inactive are those of the source.

Key:
Pseudomonas aeruginosa [1] = experiment: Antibioflim activity in Pseudomonas aeruginosa PA14 after 24 hrs by general static inhibition assay; format: functional, organism-based
How it was run: (§1)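 Static biofilm inhibition: overnight wild-type culture subcultured to OD600 0.01 in LBNS (PA14) or LB (A. baumannii) containing compound (DMSO stocks), in PVC 96-well plates; covered, sealed, stationary 37 °C for 24 h. Wells washed with water, stained with 0.1% crystal violet for 30 min at ambient temperature, washed, and stain solubilized in 95% ethanol. Read-out is OD540.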

Pseudomonas aeruginosa [2] = experiment: Antibioflim activity in Pseudomonas aeruginosa PA14 at 100 uM after 24 hrs by general static inhibition assay; format: functional; details: PA14, 24 h; how it was run: as §1
Pseudomonas aeruginosa [3] = experiment: Antibioflim activity in Pseudomonas aeruginosa PA14 after 24 hrs by general static dispersion assay; format: functional
How it was run: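 Static dispersion: wild-type PA14 subcultured to OD600 0.05 in LBNS in PVC 96-well plates, sealed, biofilm formed stationary at room temperature for 24 h. Medium replaced with fresh medium plus compound, then stationary 37 °C for 24 h. Crystal violet 0.1% for 30 min, ethanol-solubilized, read at OD540. Percent dispersion is treated versus untreated established biofilm.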

Acinetobacter baumannii = experiment: Antibioflim activity in Acinetobacter baumannii ATCC 19606 after 24 hrs by general static inhibition assay; format: functional, ATCC 19606 = CIP 70.34 = JCM 6841; how it was run: as §1
Caenorhabditis elegans = experiment: Toxicity in Caenorhabditis elegans L4 stage larva assessed as toxicity threshold after 6 to 7 days; format: organism-based; details: in vivo
How it was run: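 Synchronized C. elegans N2 L1s (bleach egg prep, M9 starvation) grown on NGM/OP50 at 20 °C to L4. Two L4s per well in S medium with 5% HB101, compound 100 µM–1 mM, final DMSO 0.8–1.0%, in triplicate. Plates shaken at 22.5 °C for 6–7 days. Wells scored on day 4 and day 6/7 for clearing and population size. Threshold narrowed in 100 µM steps.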

Pseudomonas aeruginosa [4] = experiment: Inhibition of biofilm formation against Pseudomonas aeruginosa PA14 after 24 hrs; details: PA14, 24 h
Pseudomonas aeruginosa [5] = experiment: Antibioflim activity in Pseudomonas aeruginosa PAO1; format: functional, organism-based
[6] = Pseudomonas aeruginosa, PA14, 24 h, read-out: IC50

IC50 (Pseudomonas aeruginosa [1]) | IC50 (Pseudomonas aeruginosa [1]; [6]) | IC50 (Pseudomonas aeruginosa [4]) | IC50 (Pseudomonas aeruginosa [5]) | Compound | inhibition at 100 µM (Pseudomonas aeruginosa [2]) | Activity (Pseudomonas aeruginosa [3]) | inhibition (INH) (Acinetobacter baumannii) | Activity (Caenorhabditis elegans)
Not Active | – | – | – | CC(=O)c1cccc(NC(=O)NCCCc2c[nH]c(N)n2)c1.Cl | 69% | inactive | 11% | –
– | – | – | – | Cn1c(C(=O)NCCCc2c[nH]c(N)n2)cc(Br)c1Br [DIHYDROSVENTRIN] | – | – | – | 0.48 mM
– | – | – | – | CCCCCCC(CCCCCC)NC(=O)CCCc1c[nH]c(N)n1 | – | – | – | 0.95 mM
– | – | – | – | CCCCCCCCCCCc1c[nH]c(N)n1 | – | – | – | > 1 mM
– | – | – | – | CCCCCCNC(=O)CCCc1c[nH]c(N)n1 | – | – | – | > 1 mM
– | 25.7 µM | 25.7 µM | – | Cl.Nc1nc(CCCNC(=O)Nc2ccc(F)c(Cl)c2)c[nH]1 | 90% | 55% | 18% | –
Not Active | – | – | – | Cl.Nc1nc(CCCNC(=O)NCc2ccccc2)c[nH]1 | 45% | inactive | 7% | –
– | 15.6 µM | – | – | Cl.Nc1nc(CCCNS(=O)(=O)c2ccc3ccccc3c2)c[nH]1 | 93% | inactive | 26% | –
– | 25.1 µM | – | – | Cl.Nc1nc(CCCNS(=O)(=O)c2ccc(C(F)(F)F)cc2)c[nH]1 | 92% | inactive | 23% | –
– | 22.6 µM | 22.6 µM | – | Cl.Nc1nc(CCCNC(=S)NC2CCCCC2)c[nH]1 | 89% | 25% | 14% | –
Not Active | – | – | – | Cl.Nc1nc(CCCNS(=O)(=O)c2ccccc2F)c[nH]1 | 43% | inactive | 11% | –
– | 46.7 µM | – | – | Cc1ccc(F)cc1NC(=O)NCCCc1c[nH]c(N)n1.Cl | 81% | inactive | 12% | –
Not Active | – | – | – | Cl.Nc1nc(CCCNS(=O)(=O)c2cccc(C(=O)O)c2)c[nH]1 | 14% | inactive | 11% | –
– | 10.1 µM | 10.1 µM | – | CCCCCCS(=O)(=O)NCCCc1c[nH]c(N)n1.Cl | 80% | 42% | 24% | > 1 mM
– | 160 µM | – | 190 µM | Nc1ncc(/C=C/CNC(=O)c2cc(Br)c(Br)[nH]2)[nH]1 [OROIDIN] | – | – | – | 0.65 mM
– | 26.8 µM | – | – | Cl.Nc1nc(CCCNC(=S)Nc2ccccc2)c[nH]1 | 90% | inactive | 8% | –
– | – | – | – | CCCCCCc1cn(CCCc2c[nH]c(N)n2)nn1 | – | – | – | > 1 mM
– | 50.4 µM | – | – | CCOc1ccc(NC(=O)NCCCc2c[nH]c(N)n2)cc1.Cl | 81% | inactive | 11% | –
– | 46.2 µM | – | – | Cc1cc(C)cc(S(=O)(=O)NCCCc2c[nH]c(N)n2)c1.Cl | 87% | inactive | 17% | –
Not Active | – | – | – | Cl.Nc1nc(CCCNC(=O)NC2CCCCCC2)c[nH]1 | 70% | inactive | <5% | –
Not Active | – | – | – | Cc1ccc(S(=O)(=O)NCCCc2c[nH]c(N)n2)cc1.Cl | 45% | inactive | 8% | –
Not Active | – | – | – | Cl.Nc1nc(CCCNS(=O)(=O)c2cccc3cccnc23)c[nH]1 | 50% | inactive | 17% | –
– | 19.4 µM | – | – | Cl.Nc1nc(CCCNS(=O)(=O)c2ccc(Br)cc2)c[nH]1 | 85% | inactive | 25% | –
Not Active | – | – | – | Cl.Nc1nc(CCCNC(=O)Nc2ccccc2)c[nH]1 | 35% | inactive | 29% | –
– | 35.4 µM | – | – | CCCCCCNC(=O)NCCCc1c[nH]c(N)n1.Cl | 94% | inactive | 28% | –
